Entries after “also recorded” stand apart in the source; their conditions may differ. Where two headings read alike, the source gives them in different places.
Key:
[1] = biological target: alligator estrogen receptor alpha (aERα) (Alligator mississippiensis, UniProt Q765N7); assay: Cell-free competitive binding assay with baculovirus-expressed recombinant aERα; design: species or system American alligator (Alligator mississippiensis); conditions: for Binder class, Alligator: aERα, displacement of [3H]E2 at highest soluble concentration; for Binding classification for aERα: non-binder <50% E2 displaced, equivocal binder 50% or greater but <80%; for RBA, Alligator: IC50 of 17β-estradiol / IC50 of compound × 100; for E2 displaced from aERα: maximum displacement of radiolabeled E2
[2] = biological target: T1, human estrogen receptor alpha (hERα) (Homo sapiens, UniProt P03372); assay: Cell-free competitive binding assay with baculovirus-expressed recombinant hERα; conditions: for RBA, Human: IC50 of 17β-estradiol / IC50 of compound × 100; for Binder class, Human: hERα, displacement of [3H]E2 at highest soluble concentration; for Binding classification for hERα: non-binder <50% E2 displaced, equivocal binder 50% or greater but <80%; for E2 displaced from hERα: maximum displacement of radiolabeled E2
T1 sequence (P03372 1-595): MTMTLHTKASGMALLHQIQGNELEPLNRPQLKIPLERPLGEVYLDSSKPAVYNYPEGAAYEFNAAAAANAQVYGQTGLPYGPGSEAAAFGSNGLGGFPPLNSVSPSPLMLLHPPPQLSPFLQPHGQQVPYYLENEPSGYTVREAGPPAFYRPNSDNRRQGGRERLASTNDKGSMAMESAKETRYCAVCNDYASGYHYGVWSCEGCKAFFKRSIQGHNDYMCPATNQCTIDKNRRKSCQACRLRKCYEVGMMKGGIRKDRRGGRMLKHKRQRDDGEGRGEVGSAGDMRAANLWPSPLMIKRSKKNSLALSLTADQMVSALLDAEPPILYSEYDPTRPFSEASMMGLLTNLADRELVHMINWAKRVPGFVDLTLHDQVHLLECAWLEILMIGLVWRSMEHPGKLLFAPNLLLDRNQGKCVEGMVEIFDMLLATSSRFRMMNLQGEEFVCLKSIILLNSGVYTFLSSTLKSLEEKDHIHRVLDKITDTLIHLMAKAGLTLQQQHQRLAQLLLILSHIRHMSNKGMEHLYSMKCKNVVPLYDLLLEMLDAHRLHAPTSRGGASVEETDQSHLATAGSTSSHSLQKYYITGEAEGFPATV

[3] = tested on: endogenous hERα and hERβ; assay: T47D-KBluc transactivation assay; format: cell-based, human
Summary of the method: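 Stably transfected T47D reporter line (endogenous ERα/ERβ, 3×-ERE-TATA-Luc) was plated at 10,000 cells/well and dosed after overnight culture for 24 h. […] After PBS rinse and lysis, luciferase RLU was read with D-luciferin and converted to log fold induction. One-way ANOVA was applied. There were two independent experiments, four wells per treatment.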

[4] = tested on: aERα; assay: CV1 transactivation assay with exogenous aERα; format: cell-based, American alligator (Alligator mississippiensis)
[5] = biological target: aERα; conditions: read-out: Dissociation constant (Kd) of aERα for E2; recombinant aERα; cited from earlier work
[6] = tested on: alligator estrogen receptor (aER) derived from adult female alligator oviductal tissue; conditions: cited from earlier work
[7] = tested on: human MCF-7 cells; conditions: proliferation of human MCF-7 cells; cited from earlier work
[8] = tested on: human estrogen receptor (hER); conditions: cited from earlier work
[9] = tested on: alligator embryos; conditions: cited from earlier work
[10] = tested on: hER; conditions: read-out: EC50, hER agonist; cited from earlier work
[11] = biological target: hERα (Homo sapiens, UniProt P03372); assay: CV1 transactivation assay with exogenous hERα; format: cell-based
[12] = tested on: T47D-KBluc cells; assay: Cytotoxicity observed in the T47D-KBluc assay; format: cell-based, human; conditions: 30 μM
[13] = tested on: CV1 cells; assay: Cell distress observed in the CV1 transactivation assay; format: cell-based, monkey; conditions: 30 μM

## ClC(Cl)=C(c1ccc(Cl)cc1)c1ccccc1Cl [o,p′-DDE, 1-Chloro-2-[2,2-dichloro-1-(4-chlorophenyl)ethenyl]benzene]
[1]
  IC50: 85100 nM
  Binder class, Alligator: EB (Equivocal binder: displaced greater than 50%, but less than 80% at the highest soluble concentration.)
  Binding classification for aERα: equivocal binders
[2]
  IC50: 219000 nM
  RBA, Human: 0.003
  Binder class, Human: EB (Equivocal binder: displaced greater than 50%, but less than 80% at the highest soluble concentration.)
  Binding classification for hERα: equivocal binders

## C[C@]12CC[C@@H]3c4ccc(O)cc4CC[C@H]3[C@@H]1CC[C@@H]2O [17β-Estradiol, reference compound]
[3]; T47D-KBluc cells
  Transcriptional activation of estrogen-dependent reporter: dose dependent transactivation
[4]; CV1 cells
  Transcription of estrogen responsive gene with aERα: induced transcription
[1]
  RBA, Alligator: 100
[5]
  Kd: 0.44 ± 0.039 nM

## ClC1=C(Cl)C2(Cl)C3C(Cl)C=CC3C1(Cl)C2(Cl)Cl (stereo not drawn) [heptachlor]
[6]
  Binding to oviduct-derived aER: able to bind
[7]
  Activity in the E-screen assay: inactive

## CCNc1nc(Cl)nc(NC(C)C)n1 [Atrazine]
[6]
  Binding to oviduct-derived aER: able to bind
[8]
  Binding to hER: do not bind
[9]; 33°C, stage 21, single topical egg exposure to 0.14, 1.40, or 14.0 ppm
  Sex reversal: no sex reversal at any concentration
[9]; in ovo exposure
  Gonadal aromatase activity: did alter gonadal aromatase activity
  Plasma E2 concentrations: not plasma E2 concentrations
[7]
  Activity in the E-screen assay: inactive
[1]; at concentrations up to 100 μM
  Binding to aERα: not able to bind
[1]
  Binding classification for aERα: not able to bind; also recorded: non-binders
[2]; at concentrations up to 100 μM
  Binding to hERα: not able to bind
[2]
  Binding classification for hERα: not able to bind; also recorded: non-binders

## Cl[C@H]1[C@H](Cl)[C@@H](Cl)[C@@H](Cl)[C@H](Cl)[C@H]1Cl [lindane]
[7]
  Activity in the E-screen assay: inactive

## OC(c1ccc(Cl)cc1)(c1ccccc1Cl)C(Cl)(Cl)Cl (single isomer, unassigned; (-)) [(−) o,p′-dicofol, o,p′-dicofol]
[10]
  EC50: 510 nM

## CCc1cccc(CC)c1N(COC)C(=O)CCl [alachlor]
[6]
  Binding to oviduct-derived aER: able to bind
[8]
  Binding to hER: do not bind
[7]
  Activity in the E-screen assay: inactive

## Clc1ccc(C(c2ccccc2Cl)C(Cl)(Cl)Cl)cc1 (stereo not drawn) [o,p′-DDT, 1-Chloro-2-[2,2,2-trichloro-1-(4-chlorophenyl)ethyl]benzene]
[1]
  IC50: 977 nM
  RBA, Alligator: 0.08

## C[C@]12CC[C@@H]3c4ccc(O)cc4C[C@@H](CCCCCCCCC[S+]([O-])CCCC(F)(F)C(F)(F)F)[C@H]3[C@@H]1CC[C@@H]2O (stereo partly drawn) [ICI, ICI 182,780, reference compound]
[3]; 1 μM ICI + 30 pM E2, data not shown
  Effect of ICI on E2-elicited transactivation: reversed
[4]; 1 μM ICI + 10 nM E2, data not shown
  Effect of ICI on E2-elicited transcriptional activation: ablated

## Clc1ccc(C(c2ccc(Cl)cc2)C(Cl)Cl)cc1 [p,p′-DDD, 1-Chloro-4-[2,2-dichloro-1-(4-chlorophenyl)ethyl]benzene]
[1]
  Binder class, Alligator: NB (Non-binder: displaced less than 50% 17b-estradiol at the highest soluble concentration.)
  Binding classification for aERα: non-binders
[2]
  Binder class, Human: NB (Non-binder: displaced less than 50% 17b-estradiol at the highest soluble concentration.)
  Binding classification for hERα: non-binders

## ClC(Cl)=C(c1ccc(Cl)cc1)c1ccc(Cl)cc1 [p,p′-DDE, 1-Chloro-4-[2,2-dichloro-1-(4-chlorophenyl)ethenyl]benzene]
[9]; 100 ppb in ovo, 32°C (mixed sex ratio)
  Sex ratio: slight female sex bias
[9]; 100 ppb in ovo, 33.5°C
  Male to female sex reversal: no male to female sex reversal
[1]
  Binder class, Alligator: NB (Non-binder: displaced less than 50% 17b-estradiol at the highest soluble concentration.)
  E2 displaced from aERα: ~28%
  Binding classification for aERα: non-binders
[2]
  Binder class, Human: NB (Non-binder: displaced less than 50% 17b-estradiol at the highest soluble concentration.)
  E2 displaced from hERα: ~0%
  Binding classification for hERα: non-binders

## OC(c1ccc(Cl)cc1)(c1ccc(Cl)cc1)C(Cl)(Cl)Cl [p,p′-Dicofol, p,p′-dicofol]
[11]; CV1 assay, hERα
  Concentration eliciting maximal transactivation: 10 µM
[11]; CV1 cells
  Transcription of estrogen responsive gene with hERα: induced transcription
[10]
  EC50: 1600 nM
[3]; T47D-KBluc assay
  Concentration eliciting maximal transactivation: 10 µM
[3]; T47D-KBluc cells
  Transcriptional activation of estrogen-dependent reporter: dose-dependent increase
[3]; read-out: EC50, transcriptional activation through hER, T47D-KBluc cells
  EC50: 1500 nM
[12]
  Cytotoxicity (cell detachment, cytopathology): toxic to the cells
[4]; CV1 assay, aERα
  Concentration eliciting maximal transactivation: 10 µM
[4]; CV1 cells
  Transcription of estrogen responsive gene with aERα: induced transcription
[4]; read-out: EC50, transcriptional activation through aERα, CV1 cells, 3x-ERE-TATA-Luc
  EC50: 2800 nM
[1]
  RBA, Alligator: 0.02
  E2 displaced from aERα: 83%
[1]; read-out: IC50 for aERα
  IC50: 4000 nM
[13]
  Cell distress (increase in detached cells): cell distress
[2]
  RBA, Human: 0.001
  Binder class, Human: EB (Equivocal binder: displaced greater than 50%, but less than 80% at the highest soluble concentration.)
  E2 displaced from hERα: 58%
  Binding classification for hERα: equivocal binder

## ClC1=C(Cl)[C@]2(Cl)[C@H]3[C@H]([C@H](Cl)C(Cl)[C@@H]3Cl)[C@@]1(Cl)C2(Cl)Cl (stereo partly drawn) [cis-Nonachlor]
[1]
  RBA, Alligator: 0.006
  Binder class, Alligator: EB (Equivocal binder: displaced greater than 50%, but less than 80% at the highest soluble concentration.)
[2]
  RBA, Human: 0.003
  Binder class, Human: EB (Equivocal binder: displaced greater than 50%, but less than 80% at the highest soluble concentration.)

## CCNc1nc(Cl)nc(NC(C)(C)C#N)n1 [Cyanazine, cyanazine]
[7]
  Activity in the E-screen assay: inactive
[1]
  Binder class, Alligator: NB (Non-binder: displaced less than 50% 17b-estradiol at the highest soluble concentration.)

## ClC1=C(Cl)[C@]2(Cl)[C@H]3[C@H]([C@H](Cl)C(Cl)[C@@H]3Cl)[C@@]1(Cl)C2(Cl)Cl (stereo partly drawn) [trans-Nonachlor]
[1]
  RBA, Alligator: 0.005
  Binder class, Alligator: EB (Equivocal binder: displaced greater than 50%, but less than 80% at the highest soluble concentration.)
  E2 displaced from aERα: 68%
  Binding classification for aERα: equivocal binder
[2]
  Binder class, Human: NB (Non-binder: displaced less than 50% 17b-estradiol at the highest soluble concentration.)
  E2 displaced from hERα: 48%
  Binding classification for hERα: non-binder

## CC(C)(c1ccc(O)cc1)c1ccc(O)cc1 [Bisphenol A, reference compound]
[1]
  IC50: 1070 nM
  RBA, Alligator: 0.07
[2]
  RBA, Human: 0.05

## ClC1=C(Cl)C2(Cl)C3C(Cl)C(Cl)CC3C1(Cl)C2(Cl)Cl (stereo not drawn) [chlordane]
[6]
  Binding to oviduct-derived aER: able to bind
[7]
  Activity in the E-screen assay: inactive

## OC(c1ccc(Cl)cc1)(c1ccccc1Cl)C(Cl)(Cl)Cl (racemic) [racemic (±) o,p′-dicofol, o,p′-dicofol]
[10]
  EC50: 4200 nM

— paper PMC2944037 (Environmental toxicology and chemistry / SETAC, 2010)
